Results pooled from the literature.
Each line is one published result; the experiments were not run side by side.
Target: Maternal embryonic leucine zipper kinase (MELK, Homo sapiens, UniProt Q14680)

SMILES | test | conditions | measurement | value
CCCCC(=O)Nc1ccc(-c2ccc3ncn(CCC)c(=O)c3c2)cn1 | binding, competition with immobilised ligand | 0.5 µM | remaining binding | 86%
C1=C/COCc2cc(ccc2OCCN2CCCC2)Nc2nccc(n2)-c2cccc(c2)COC/1 | binding | 0.1 µM | remaining binding | 84%
COc1ccc2oc(-c3ccc4nc(N)oc4c3)c/c(=N\c3ccccc3NC(=O)CCN)c2c1 | binding | 1 µM | remaining binding | 99%
CC#CC(=O)N1CCC[C@H]1c1nc(-c2ccc(C(=O)Nc3ccccn3)cc2)c2c(N)nccn12 | enzyme activity, inhibitor | 1 µM | inhibition | 41%
C[C@H]1CC[C@H](n2c3cnccc3c3cnc(Nc4ccc5c(n4)CCN(C(=O)CO)C5)nc32)CC1 | cell-free assay | 1 µM | remaining signal | 24%
CO[C@@H]1[C@H](N(C)C(=O)c2ccccc2)C[C@H]2O[C@]1(C)n1c3ccccc3c3c4c(c5c6ccccc6n2c5c31)C(=O)NC4 | enzyme activity, inhibitor | 1 µM | inhibition | 60%
C#Cc1cc(-c2cc(Nc3nc(N[C@@H](C)c4ccc(F)cn4)ncc3Cl)n[nH]2)ccc1C=O | enzyme activity, inhibitor | 0.2 µM | inhibition | 34.3%
CN1CCN(C(=O)c2ccc(NC(=O)Nc3ccc(N(C)c4ccnc(Nc5ccc(CS(C)(=O)=O)cc5)n4)cc3)cc2)CC1 | binding | 1 µM | remaining binding | 81%
